Results published in ChEMBL document CHEMBL2311271 (Eur J Med Chem, 2013).

Columns and labels:
Assay type in all cases: functional, cell-based
[1] = test system: HepG2; assay: Cytotoxicity against human HepG2 cells by MTT assay
In short: (§1)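 Cells grown in RPMI-1640 with 10% fetal calf serum plus penicillin and streptomycin, 37 °C, 5% CO₂. Compounds in DMSO, final ≤2% (v/v), tested in 96-well cultures with MTT staining. IC₅₀ = concentration cutting optical density 50% versus untreated cells; three replicate wells per point; mean of three independent determinations.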

[2] = test system: HeLa; assay: Cytotoxicity against human HeLa cells by MTT assay; in short: as §1
[3] = test system: Bel-7402; assay: Cytotoxicity against human Bel7402 cells by MTT assay; in short: as §1
[4] = test system: BGC-823; assay: Cytotoxicity against human BGC823 cells by MTT assay; in short: as §1
[5] = test system: MCF7; assay: Cytotoxicity against human MCF7 cells by MTT assay; in short: as §1
[6] = test system: U-251; assay: Cytotoxicity against human U251 cells by MTT assay; in short: as §1
[7] = test system: A549; assay: Cytotoxicity against human A549 cells by MTT assay; in short: as §1
[8] = Cytotoxicity against human Blu-87 cells by MTT assay; in short: as §1
[9] = test system: 769-P; assay: Cytotoxicity against human 769-P cells by MTT assay; in short: as §1
[10] = test system: OS-RC-2; assay: Cytotoxicity against human OS-RC2 cells by MTT assay; in short: as §1
[11] = test system: SCaBER; assay: Cytotoxicity against human SCaBER cells by MTT assay; in short: as §1
[12] = test system: HT-29; assay: Cytotoxicity against human HT-29 cells by MTT assay; in short: as §1
[13] = test system: KB; assay: Cytotoxicity against human KB cells by MTT assay; in short: as §1
[14] = test system: 786-0; assay: Cytotoxicity against human 786-0 cells by MTT assay; in short: as §1
[15] = test system: A-375; assay: Cytotoxicity against human A375 cells by MTT assay; in short: as §1
[16] = test system: CWR22R; assay: Cytotoxicity against human 22Rv1 cells by MTT assay; in short: as §1

SMILES	IC50 [1] [µM]	IC50 [2] [µM]	IC50 [3] [µM]	IC50 [4] [µM]	IC50 [5] [µM]	IC50 [6] [µM]	IC50 [7] [µM]	IC50 [8] [µM]	IC50 [9] [µM]	IC50 [10] [µM]	IC50 [11] [µM]	IC50 [12] [µM]	IC50 [13] [µM]	IC50 [14] [µM]	IC50 [15] [µM]	IC50 [16] [nM]
Cc1nccc2c3ccc(OCCCc4ccccc4)cc3n(CCCc3ccccc3)c12	16.7	> 100	> 100	19.8	> 100											
Cc1nccc2c3ccc(OCCCc4ccccc4)cc3n(CC(C)C)c12	27.7	27.6	> 100	18.5	19.5											
CCCCn1c2cc(OC(CC)CC)ccc2c2ccnc(C)c21	15.6	28.2	21.5	16.7	5.4	25.1	21	16	22.2	26.9	43.8	25.1	19.8	13.4	18.8	
CCCCCCCCOc1ccc2c3ccnc(C)c3n(CCCc3ccccc3)c2c1	> 100	> 100														
CCCCOc1ccc2c3ccnc(C)c3n(CCCc3ccccc3)c2c1	12.4	88.7	34.8	14	68.9											
CCCCOc1ccc2c3cc[n+](Cc4ccccc4)c(C)c3n(CC(C)C)c2c1						1.8	2.2	8.9	2.3	5.8	9.7	4	6	2.4	2.1	< 1600
CCn1c2cc(OCc3c(F)c(F)c(F)c(F)c3F)ccc2c2ccnc(C)c21	> 100	> 100	> 100	> 100	> 100											
CCCCOc1ccc2c3cc[n+](Cc4ccccc4)c(C)c3n(CC)c2c1	10	2.4	2.9	10.9	5.9	14.2	13	22.9	4.6	8.8	21.8	6.4	< 1.7	7.8	6.9	
Cc1c2c(cc[n+]1Cc1ccccc1)c1ccc(OCCCc3ccccc3)cc1n2CC(C)C	4	1.4	1.3	2.5	9.2	2.5	< 1.5	3.8	3.7	3.5	3.6	4.9	< 1.5	2.3	< 1.5	2800
CCOc1ccc2c3cc[n+](Cc4ccccc4)c(C)c3n(CC)c2c1						15.2	11.2	23.4	6.4	7.8	19.8	10.2	4.6	9.6	6.8	
CCCCCCCCCCOc1ccc2c3ccnc(C)c3n(CC(C)C)c2c1	> 100	2	> 100	74.1	> 100											
Cc1nccc2c3ccc(OCc4c(F)c(F)c(F)c(F)c4F)cc3n(CCCc3ccccc3)c12	> 100															
CCn1c2cc(OCc3ccccc3)ccc2c2cc[n+](Cc3ccccc3)c(C)c21	49.9	56.3	3.6	66.1	67.6	16.2	19.6	22.1	8.9	15.9	46.3	10.9	8.7	15.4	12.3	
CC(C)=CCOc1ccc2c3ccnc(C)c3n(CCCc3ccccc3)c2c1	21.1	> 100	24.7	32.3	> 100											
CCCCCCCCOc1ccc2c3cc[n+](Cc4ccccc4)c(C)c3n(CCCc3ccccc3)c2c1						2.9	1.6	1.9	1.8	1.7	6.1	3.4	< 1.5	< 1.5	< 1.5	< 1500
CCCCn1c2cc(OCC(O)C(F)(F)F)ccc2c2ccnc(C)c21 (stereo not given)	> 100	> 100	62	96.4	33.1											

SMILES	IC50 [1] [µM]	IC50 [2] [µM]	IC50 [3] [µM]	IC50 [4] [µM]	IC50 [5] [µM]	IC50 [6] [µM]	IC50 [7] [µM]	IC50 [8] [µM]	IC50 [9] [µM]	IC50 [10] [µM]	IC50 [11] [µM]	IC50 [12] [µM]	IC50 [13] [µM]	IC50 [14] [µM]	IC50 [15] [µM]	IC50 [16] [nM]
CCCCn1c2cc(OCc3ccccc3)ccc2c2ccnc(C)c21	17.8	47	> 100	17.2	16.9		18.1	32.7	17.1		39.7	26.8	45	10.1	28.6	
CCCCCCCCOc1ccc2c3cc[n+](Cc4ccccc4)c(C)c3n(CCCC)c2c1	2.7	4	0.86	3.7	4.1	2	< 1.5	2	< 1.5	< 1.5	4.6	3.2	< 1.5	< 1.5	< 1.5	2900
CCCCn1c2cc(OCCCc3ccccc3)ccc2c2ccnc(C)c21	15.6	24.7	> 100	13.8	16	29.9	28.1	26.9	21.3		20.3	51.2	41.6	12.9	21.5	40500
Cc1nccc2c3ccc(OCC(C)C)cc3n(CCCc3ccccc3)c12	12.9	> 100	39.3	23	> 100											
CCCCn1c2cc(OCC(C)C)ccc2c2cc[n+](Cc3ccccc3)c(C)c21	4.2	3.9	2.7	4.6	10.4	12.1	3.8	12.3	4.6	3.2	18.2	3.1	2	2.5	4.2	6700
CCn1c2cc(OCc3ccccc3)ccc2c2ccnc(C)c21	15.5	> 100	> 100	17.2	> 100											
CCCCCCCCCCOc1ccc2c3ccnc(C)c3n(CCCC)c2c1	> 100	> 100														
Cc1c2c(cc[n+]1Cc1ccccc1)c1ccc(OCC(C)C)cc1n2CC(C)C	5.7	2.1	4.3	5.4	2.9	4.5	4.3	5.2	< 1.5	8.3	12.8	4.2	< 1.5	3.4	3.9	2600
CCCCOc1ccc2c3cc[n+](Cc4ccccc4)c(C)c3n(CCCc3ccccc3)c2c1	4.1	3.9	2.5	4.1	3.8	3.7	< 1.5	4.4	2.9	6.8	4.7	3.4	< 1.5	2.6	1.5	3400
CCCCOc1ccc2c3ccnc(C)c3n(CC)c2c1	16.3	29.2	52.9	15.6	18.5											
Cc1nccc2c3ccc(OCC(C)C)cc3n(CC(C)C)c12	36.8	32.3	42.6	26.6	29.4	49.6	32.4	32.3	30.8	30.5	28.8	35.3	27.5	18.1	22.2	
CCCCn1c2cc(OCC(C)C)ccc2c2ccnc(C)c21	15.3	40.7	25.6	23.4	21.6	32.3	30	17.4	4	30.5	15.9	20.1	19.4	14.4	18.4	
CCCCCCCCCCOc1ccc2c3ccnc(C)c3n(CC)c2c1	14.1	> 100	> 100	15.2	45.9											
CCCCn1c2cc(OCc3c(F)c(F)c(F)c(F)c3F)ccc2c2ccnc(C)c21	13.6	> 100	> 100	18.3	> 100											
CCn1c2cc(OC(C)C)ccc2c2ccnc(C)c21	52.6	27.6	43.6	59.7	> 100											
CCCCCCCCOc1ccc2c3ccnc(C)c3n(CCCC)c2c1	13.6	> 100	> 100	15.4	13.6											
